Experimental data published in paper PMC8463510 (Acta Pharmaceutica Sinica. B, 2021).
≈ marks a conversion by molar mass, not a printed value.

Columns and labels:
[1] = Apparent solubility in vitro; type: physicochemical; details: thermodynamic from solid; for solubility at 2 h: 25 °C
[2] = Oral pharmacokinetics / bioavailability in rats; type: in vivo; details: male, Sprague-Dawley, rat, plasma, 4 mg/kg
Outline: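 Male SD rats (250 ± 50 g), fasted 12 h with water, randomised to groups, n = 6. Test compound or its cyclodextrin/CD-MOF formulations were suspended in 0.5% CMC-Na and given orally at 4 mg/kg (as parent). Orbital blood was taken into heparin at 0–24 h, and plasma stored at −80 °C. Progesterone internal standard, acidified-acetonitrile precipitation, HPLC–MS/MS MRM positive ion (m/z 319.2 → 273.2). PK by […] analysis; mean ± SD.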

[3] = azilsartan loaded in CD-MOF; cited from earlier work
[4] = azilsartan loaded in CD-MOF, SD rats; cited from earlier work

Compound	solubility at 2 h ([1]; pH 1, simulated gastric fluid) [µg/mL]	solubility at 2 h ([1]; pH 4.5, aqueous buffer) [µg/mL]	solubility at 2 h ([1]; pH 6.8, aqueous buffer) [µg/mL]	solubility ([1]; KOH solution, pH 11, aqueous buffer) [µg/mL]	solubility at 2 h ([1]; distilled water, water) [µg/mL]	AUC(0-t) [2] [ng·h/mL]	Cmax [2] [ng/mL]	Tmax [2] [h]	apparent solubility, times of the API [3] [times]	bioavailability, times that of API [4] [times]
C[C@@]12CC[C@@H]3[C@@](CC[C@H]4[C@@]3(C)CCC[C@@]4(C)C(=O)O)(CC1=O)C2 [STV, Isosteviol]	< 0.02	< 0.02	20.1 (≈ 63 µM)	240 (≈ 753 µM)	0.13 (≈ 0.407 µM)	590	61 ± 39	3.01		
CCOc1nc2cccc(C(=O)O)c2n1Cc1ccc(-c2ccccc2-c2noc(=O)[nH]2)cc1 [azilsartan]									340	9.7
